# KCC2 mod: KCC2 (human) Cl- transport modulation | Q9H2X9 | AID 1456 | B-score of Tl+ flux slope (higher = more flux/activation; lower = inhibition) at 10 µM | actives 2.2% (n = 190,000) | KCC2 cells, thallium flux FluoZin-2 fluorescence;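 active = thallium flux slope and its plate-corrected score both differing from the plate sample mean at a set confidence after two filtering rounds, in either direction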;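 note: slope of fluorescence scaled to starting intensity during 10 to 20 s after thallium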
# CHT PAM: allosteric activators of human choline transporter CHT; Q9GZV3; CHT-expressing cells, membrane potential dye, choline EC20; active compounds read high; LV-AA mutant CHT in HEK293 cells; B-score at 10 µM; actives 0.49% (n = 310,000); AID 488977;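 active = initial fluorescence not abnormally high and integrated response B-score, plate-corrected, over 3 SD above library mean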
# CHT inh: inhibits the human high affinity choline transporter. B-score at 10 µM. actives 0.86% (n = 310,000). Q9GZV3. CHT-expressing cells, membrane potential dye, choline response; active compounds read low;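 active = B-score over 3 SD under the library average, and starting fluorescence ratio not unusually high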;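 note: choline stimulus applied at its EC90 after an EC20 pre-addition; B-score computed on integrated fluorescence ratio after choline addition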
# Rad51 HR inh: blocks human Rad51 in homologous recombination. Q06609. hRad51 DNA strand exchange, fluorescence dequenching. inhibition, % at 10 µM. actives 0.085% (n = 200,000);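 active = inhibition above 40% at the single screening dose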
# Target sequence (Q06609 whole entry, looked up): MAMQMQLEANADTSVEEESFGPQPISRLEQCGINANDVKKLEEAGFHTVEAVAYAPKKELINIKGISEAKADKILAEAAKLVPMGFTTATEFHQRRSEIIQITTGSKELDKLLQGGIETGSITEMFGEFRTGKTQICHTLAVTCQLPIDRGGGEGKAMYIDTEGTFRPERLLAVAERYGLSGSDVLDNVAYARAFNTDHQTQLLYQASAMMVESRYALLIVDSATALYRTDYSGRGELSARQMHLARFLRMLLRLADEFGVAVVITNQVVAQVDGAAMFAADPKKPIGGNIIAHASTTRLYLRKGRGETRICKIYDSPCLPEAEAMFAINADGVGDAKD
#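 Material: human Rad51–ssDNA filaments; Probe or stimulus: labelled 47-mer dsDNA for strand exchange; Doses: single 10 µM dose; Incubation: 37 °C 15-min filament assembly, 30-min compound preincubation, 15-min exchange; Technique: FRET fluorescence dequenching, excitation 485 nm, emission 520 nm; Measure: Fluorescence-based percent inhibition, control- and blank-normalised; Benchmarks: plate control and blank wells.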
# KCC2 secondary: KCC2 (human) modulation, secondary assay; shares compounds with KCC2 mod; HEK293-KCC2, thallium flux, FluoZin2 fluorescence; active compounds read high; normalised thallium flux (F/F0 slope) at 10 µM; actives 15% (n = 3,700);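 active = thallium flux slope above the same plate's solvent-only control mean plus 3 SD; inconclusive = the two replicate wells disagree; inactive = no significant difference from solvent-only control wells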
# KCC2 bumet counter: thallium flux persisting under bumetanide in KCC2 cells, counter-screen secondary assay | shares compounds with KCC2 mod | normalized thallium flux at 10 µM | HEK293-KCC2 + bumetanide/ouabain, thallium flux FluoZin2; active compounds read high | actives 49% (n = 3,700);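 active = thallium entry rate above the same plate's blocked-transporter control wells by more than 3 SD; inconclusive = the two repeat wells disagree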;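 note: raw slope of fluorescence over initial fluorescence between 10 and 20 s after thallium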
# KCC2 secondary2: KCC2 (human) modulation, second secondary assay; actives 23% (n = 3,700); normalized thallium flux at 10 µM; HEK293-KCC2, thallium flux FluoZin2 fluorescence; actives lie on both sides; F/F0 rise rate, 10–20 s post-thallium; shares compounds with KCC2 mod;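 active = thallium flux slope more than 3 SD above or below the plate's solvent-only control mean, mostly below; inconclusive = the two repeat wells disagreed; inactive = no significant shift from solvent-only controls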
# HEK counter1: acts in parental HEK cells, KCC2 counter-screen | actives 46% (n = 3,700) | shares compounds with KCC2 mod | thallium flux rate (normalised fluorescence) at 10 µM | HEK293 parental cells, thallium flux FluoZin2, ouabain; baseline-ratio fluorescence slope, 10–20 s after thallium;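 active = thallium flux rate significantly above the same plate's solvent-only control wells, beyond their mean plus 3 SD; inconclusive = the two replicate wells gave conflicting results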
# KCC2 ouabain: confirmation of human KCC2 modulators with ouabain | shares compounds with KCC2 mod | actives 48% (n = 3,700) | raw Tl+ flux slope (below DMSO = inhibition, above = activation) at 10 µM | HEK293-KCC2, thallium flux FluoZin2 fluorescence; bidirectional: low = inhibitor, high = activator;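 active = thallium flux slope beyond 3 SD from same-plate DMSO control mean in most replicates, usually higher, sometimes lower; inconclusive = repeat tests gave conflicting results; inactive = no significant difference from controls in most replicates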;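 note: slope of initial-normalized fluorescence between seconds 10 and 20 after thallium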
# HEK counter2: counter-screen for KCC2 modulators: effect in parental HEK293 cells; shares compounds with KCC2 mod; thallium flux FluoZin-2 fluorescence slope; thallium flux slope at 10 µM; actives 33% (n = 3,700);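 active = thallium flux slope above the same plate's solvent-control mean plus 3 SD in both duplicate wells; inconclusive = duplicate wells that disagreed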;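 note: run without ouabain in cells lacking the KCC2 cotransporter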
# A number is an active result; - = inactive; ? = inconclusive; . = no result shown. Most compounds without a hit are left out; they make up all but 2.6% or so of the library.
SMILES,KCC2 mod,CHT PAM,CHT inh,Rad51 HR inh,KCC2 secondary,KCC2 bumet counter,KCC2 secondary2,HEK counter1,KCC2 ouabain,HEK counter2
COc1cc(OC)cc(C(=O)NCC(=O)Nc2ccc(-c3ccccc3)cc2)c1,.,-,-,.,.,.,.,.,.,.
O=C(CCCN1C(=O)/C(=C/c2ccccc2Cl)SC1=S)NNC(=O)c1ccccc1,-,-,-,.,.,.,.,.,.,.
COc1ccc(NS(=O)(=O)c2cccc3cccnc23)cc1,-,-,-,-,.,.,.,.,.,.
CC(C)CNC(=O)c1ccc(COc2ccc(Cl)cc2Cl)o1,-4.03,-,-,-,-,-,0.0233,-,0.0134,-
CCCS(=O)(=O)N1CCC(C(=O)N2CCC(Cc3ccccc3)CC2)CC1,.,-,-,-,-,-,-,-,0.028,-
O=C(CCCCCN1C(=O)c2ccccc2C1=O)Nc1ccc(C(=O)O)cc1,.,-,-,.,.,.,.,.,.,.
CCOc1cccc(C(=O)NC(=S)Nc2ccc3c(c2)OCCO3)c1,7.37,-,-,-,-,0.0123,-,0.0117,-,0.0142
CC(c1ccccc1)n1c(-c2cccs2)nc2c(c(=O)c3ccccc3n2C)c1=O (stereo not drawn),-3.6,-,-,-,-,-,-,0.00568,-,-
O=C(NC(=S)Nc1ccc2c(c1)OCCO2)c1ccccc1F,24.5,-,-,-,-,0.0388,0.0418,0.0215,0.0382,0.0259
COc1ccccc1NS(=O)(=O)c1cccc2cccnc12,2.7,-,-,-,-,0.014,-,?,-,?
COc1cc2ncnc(N[C@H](C)c3ccccc3)c2cc1OC,.,-,-,.,.,.,.,.,.,.
Cc1ccc(N(C(=O)CNC(=O)c2ccco2)C(C(=O)NC2CCCC2)c2ccncc2)cc1F (stereo not drawn),.,-,-,.,.,.,.,.,.,.
O=C(O)c1cccc(Nc2nc(Nc3ccccc3)nc(N3CCCC3)n2)c1,-3,-,-,-,-,-,-,?,0.029,?
COC(=O)C1C(=O)C2=C(CC1C)NC(C)=C(C(=O)OC(C)C)C2c1ccc(C)o1 (stereo not drawn),.,-,-,-,-,-,-,-,-,-
CCC(Cc1ccccc1)NC(=O)CN(C)S(=O)(=O)c1ccc2c(c1)c(=O)n(C)c(=O)n2C (stereo not drawn),.,-,-,-,-,-,0.0238,-,?,-
CCCn1c2ccccc2c2cnn(CC(=O)N(CC)CC)c(=O)c21,.,-,-,.,.,.,.,.,.,.
COc1ccc(NC(=S)NCCc2ccccc2)c(C)c1,.,-,-,.,.,.,.,.,.,.
c1ccc(-n2nnnc2-c2cnc(-c3cccnc3)nc2-c2cccs2)cc1,-,-,-,-,.,.,.,.,.,.
Cc1cnc(NC(=O)CSc2nnc(Cc3ccccc3)o2)s1,-4.4,-,-,-,-,-,0.021,-,?,-
COc1cccc(C2=NN(C(=O)c3ccccc3)C(O)(C(F)(F)F)C2)c1 (stereo not drawn),3.2,-,-,.,-,0.018,-,0.012,?,?
C=CCNC(=S)NC(=O)c1oc2ccccc2c1C,11,-,-,-,-,0.035,-,0.021,0.042,0.012
C=CCN(CC=C)C(=S)NC(=O)c1ccc(OC)cc1,71,-,-,-,0.053,0.12,0.09,0.099,0.093,0.096
O=C(c1cnn2c(C(F)(F)F)cc(-c3ccccc3)nc12)N1CCCCC1c1cccnc1 (stereo not drawn),-,-,-,-,-,-,-,0.00539,-,-
O=C(Nc1ccccc1F)c1ccc(COc2ccc(Cl)cc2Cl)o1,-,-,-,-,.,.,.,.,.,.
Cc1ccc2nc(N/C(=N/S(=O)(=O)c3ccc(F)cc3)c3ccccc3)sc2c1,4.5,-,-,-,-,-,-,?,-,?
Cc1ccc(CSCCNC(=O)c2ccc(C)cc2)cc1,-3.8,-,-,-,-,-,0.024,-,0.016,-

# Source: PubChem BioAssay
